NF-kB neuron act: activators of NF-kB expression in neurons, primary screen, cell-based, HTS; human neuronal cells, NF-kB reporter expression; hits give high values; fold change at 12.5 µM; hit rate 1.6% among 190,000; AID 1239, 2008; in the data active = fold change above about 3.3
STAT1 blocker: STAT1 signaling inhibitors, primary screen, cell-based, HTS, luciferase reporter. NIH 3T3 STAT1-luciferase reporter, IFN-gamma, luminescence. inhibition, % at 5.5 µM. hit rate 0.35% among 200,000. AID 920, 2007;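 active = inhibition above a set limit, the mean inhibition across all tested compounds plus 3 SD, cut at about 34% in these data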;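 note: 0% = IFN-gamma with DMSO and 100% = IFN-gamma with 300 µM nifuroxazide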
Pf gamet viab: late stage P. falciparum gametocyte viability inhibitors, primary screen, ATP luminescence, HTS. hit rate 0.065% among 150,000. AID 743093, 2013. inhibition, % at 10.9 µM. P. falciparum stage V gametocytes, 24 h;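 active = inhibition above the mean plus 3 SD of compounds within the control limits, set per campaign, cut at about 38% in these data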;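 note: 0% = DMSO wells and 100% = medium only without gametocytes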
STAT1 activator: STAT1 signaling activators, primary screen, cell-based, HTS, luciferase reporter; NIH 3T3 STAT1-luciferase reporter, IFN-gamma, luminescence; 100% = IFN-gamma alone, no compound; activation (% of control), % at 5.5 µM; hit rate 2.6% among 200,000; AID 932, 2007;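 active = activation above the screen-wide mean activation plus 3 SD, cut at about 130% in these data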;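 note: raw ratio to IFN-gamma control signal so 100% means no change and 0% no light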
APP 5'UTR act: activators of APP 5'UTR luciferase reporter, primary screen, SH-SY5Y cells; SH-SY5Y APP 5'UTR luciferase reporter, luminescence; zero percent = DMSO vehicle wells; hit rate 1% among 190,000; activation, % at 2 µM;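 active = activation above a set limit, based on mean plus 3 SD of controls, cut at about 140% in these data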
STAT3 act: IL-6 driven STAT3 reporter potentiators, primary screen, U3A cells, luciferase, luminescence, MLSCN library | AID 871, 2007 | IL-6 STAT3-luciferase reporter; 100% = signal with IL-6 EC80 alone | activation (% of control), % at 5.6 µM | hit rate 0.91% among 190,000;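 active = activation above the screen-wide mean of compound activation plus 3 SD, cut at about 130% in these data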;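 note: 0% = background luminescence of wells with medium and substrate only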
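Assay system – human STAT1-deficient U3A cells with stable STAT3-luciferase reporter · Also added – IL-6 (33 ng/mL) · Schedule – compound 1 h, then IL-6 6 h at 37 °C · Technique – reporter luminescence signal · Evaluation – % activation versus median of IL-6-stimulated wells · Benchmarks – IL-6-only wells as 100% reference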
* marks the source's active call; other numbers are inactive results; x = no result shown. Shown are actives, neighbours in structure and some others; about 3.9% of the full set was active somewhere.

SMILES | NF-kB neuron act | STAT1 blocker | Pf gamet viab | STAT1 activator | APP 5'UTR act | STAT3 act
Cc1c(C(=O)Nc2cnccn2)oc2ccccc12 | 4.7* | -23 | x | 121 | 28 | 124
N=C1C(c2nc3ccccc3s2)=C(O)CN1Cc1ccccc1 | 1.3 | -33 | x | 131* | 23 | 130
Cc1ccc2nc3ccc(N4CCCC4)nn3c(=O)c2c1 | 1.7 | -37 | x | 134* | 100 | 97
CCN(CC)S(=O)(=O)c1cccc(-c2nc3n(n2)Cc2ccccc2-3)c1 | 1.4 | -30 | 22 | 127 | -10 | 89
Cc1nc(Nc2ccncc2)c2oc3ccccc3c2n1 | 2 | 2 | x | 104 | -5 | 93
Cc1ccc(NC(=O)C2CC(=O)N(Cc3ccco3)C2)cc1 (stereo not given) | x | x | 8 | x | x | x
Brc1cc(Br)cc(CN2CCSCC2)c1 | x | x | 5 | x | x | x
CCCCNC(=O)Nc1nc2ccc(CC)cc2s1 | 1.9 | -47 | 19 | 144* | 85 | 95
O=C(CSCc1ccccc1Cl)Nc1ccc2c(c1)OCCO2 | 2 | -7 | -6 | 107 | 137* | 102
Cc1nn(-c2ccc(Cl)cc2)c(=O)c2ccccc12 | 2.7 | -33 | -12 | 128 | 62 | 134*
COc1ccc(-n2ncc3c(NCc4cccs4)ncnc32)cc1 | 3.1 | -54 | -26 | 150* | 101 | 117
Cc1noc(C)c1CSc1nc2ccccc2[nH]1 | 1 | 6 | -6 | 94 | -3 | 81
O=c1c2ccccc2nnn1CSc1nc2ccccc2[nH]1 | 2.2 | -38 | x | 135* | 66 | 98
Cc1cc(C)nc(Oc2ccc(Br)cc2Br)n1 | 0.86 | -47 | x | 142* | 23 | 99
CSCCC(NC(=O)OC(C)(C)C)C(=O)Oc1ccc2c(=O)c(-c3ccc4c(c3)OCCO4)coc2c1 (stereo not given) | 3.2 | -32 | -9 | 129* | 173* | 90
COCc1nn2c(N)c(-c3ccccc3)cnc2c1-c1ccccc1 | x | x | -4 | x | x | x
O=C(CNC(=O)c1cccs1)OCC(=O)c1ccc(Cl)cc1 | 1 | -6 | 8 | 104 | -17 | 102
COc1ccc(-c2nnn(-c3cc(Cl)cc(Cl)c3)c2N)cc1 | x | x | 13 | x | x | x
O=c1cc(CCl)[nH]c2nc3ccccc3n12 | x | x | 24 | x | x | x
C/C(=N\Nc1ccc(Cl)c(C(=O)O)c1)c1ccccn1 | x | x | -1 | x | x | x
COc1ccc(C(=O)C(OC(=O)c2ccccc2Cl)c2ccccc2)cc1 (stereo not given) | 1.5 | -44 | 5 | 140* | 26 | 118
CC(C)(C)c1ccc(-c2nc(N)nc(N)n2)cc1 | x | x | -10 | x | x | x
Cc1cccc(Oc2ccc(NC(=O)c3ccccc3C(=O)O)cc2)c1C | 0.91 | 8 | 9 | 93 | 6 | 100
O=C1[C@H]2[C@H](C=CC[C@H]2C(=O)N2CCOCC2)CCN1Cc1ccccc1 | x | x | -9 | x | x | x
CCOc1ccc(N2Cc3ccccc3C2)cc1 | x | -45 | -1 | 141* | 105 | 96
SMILES | NF-kB neuron act | STAT1 blocker | Pf gamet viab | STAT1 activator | APP 5'UTR act | STAT3 act
O=C(Nc1ccc(N2CCOCC2)c(Cl)c1)c1ccccc1F | 5.1* | -41 | x | 138* | 127 | 98
CC(=O)Nc1ccccc1NC(=O)C/C(C)=N/NC(=O)c1ccccn1 | 1.4 | -36 | 13 | 131* | 104 | 101
COc1cccc(-c2cc(C(F)(F)F)n3nc(N)nc3n2)c1 | 1.2 | 4 | -4 | 99 | -10 | 94
COc1ccc(CS(=O)c2nc(C)cc(C)c2S(C)(=O)=O)cc1 (stereo not given) | 1.1 | 1 | x | 100 | 20 | 99
Cc1oc(-c2cccc(C(F)(F)F)c2)nc1CN1CCOCC1 | 1.1 | -12 | 3 | 110 | 2 | 105
COc1ccc2cc(/C(C)=N/NC(=O)C3CC3)ccc2c1 | 2.4 | -50 | 7 | 147* | 67 | 103
NC(=O)NCCc1ccccc1 | x | x | 2 | x | x | x
CC(NC(=O)CN(c1ccc(Cl)cc1)S(C)(=O)=O)c1ccccc1 (stereo not given) | x | x | 13 | x | x | x

Screening results: PubChem, several laboratories
